Experimental data from ChEMBL document CHEMBL3217512, “Indole/triazole conjugates are selective inhibitors and inducers of bacterial biofilms” (Medchemcomm, 2013).

Experiments:
Staphylococcus aureus [1] = assay: Antimicrobial activity against Staphylococcus aureus 29213 assessed as effect on planktonic growth at IC50 after 2 to 24 hrs; format: organism-based; conditions: in vivo
Escherichia coli [2] = assay: Inhibition of biofilm formation in Escherichia coli K-12 ER2718 at 150 uM after 24 hrs by crystal violet staining-based assay relative to control; format: functional; conditions: K-12 ER2718, 24 h
Escherichia coli [3] = assay: Antimicrobial activity against Escherichia coli K-12 ER2718 assessed as effect on planktonic growth at IC50 after 2 to 24 hrs; format: organism-based
Staphylococcus aureus [4] = assay: Antimicrobial activity against methicillin-resistant Staphylococcus aureus BAA 44 assessed as effect on planktonic growth at IC50 after 2 to 24 hrs by colony count method; format: organism-based; conditions: in vivo
Escherichia coli [5] = assay: Antimicrobial activity against Escherichia coli K-12 ER2718 assessed as effect on planktonic growth at IC50 after 2 to 24 hrs by colony count method; format: organism-based
Acinetobacter baumannii [6] = assay: Antimicrobial activity against Acinetobacter baumannii 19606 assessed as effect on planktonic growth at IC50 after 2 to 24 hrs by colony count method; set-up: species or system ATCC 19606
Staphylococcus aureus [7] = assay: Antimicrobial activity against Staphylococcus aureus 29213 assessed as effect on planktonic growth at IC50 after 2 to 24 hrs by colony count method; format: organism-based; conditions: in vivo
Staphylococcus aureus [8] = assay: Inhibition of biofilm formation in Staphylococcus aureus 29213 at 150 uM after 24 hrs by crystal violet staining-based assay relative to control; format: functional; conditions: Staphylococcus aureus, 29213, 24 h
Staphylococcus aureus [9] = assay: Antimicrobial activity against methicillin-resistant Staphylococcus aureus BAA 44 assessed as effect on planktonic growth at IC50 after 2 to 24 hrs; format: organism-based; conditions: in vivo
Acinetobacter baumannii [10] = assay: Antimicrobial activity against Acinetobacter baumannii 19606 assessed as effect on planktonic growth at IC50 after 2 to 24 hrs; set-up: species or system ATCC 19606
Acinetobacter baumannii [11] = assay: Inhibition of biofilm formation in Acinetobacter baumannii 19606 at 150 uM after 24 hrs by crystal violet staining-based assay relative to control; format: functional; conditions: ATCC 19606 = CIP 70.34 = JCM 6841, 24 h
Staphylococcus aureus [12] = assay: Inhibition of biofilm formation in methicillin-resistant Staphylococcus aureus BAA 44 at 150 uM after 24 hrs by crystal violet staining-based assay relative to control; format: functional; conditions: BAA 44, 24 h
Procedure, shortened: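 Static biofilm development in MRSA, read out by crystal violet staining against an untreated control. Initial screen at 150 μM. Inhibitors then went to dose-response, with IC50 taken as the concentration giving 50% inhibition of biofilm growth. Induction was judged at 50 μM: under 50% induction counted as "inducer", over 50% as "strong inducer".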

Escherichia coli [13] = assay: Antimicrobial activity against Escherichia coli K-12 ER2718 assessed as effect on planktonic growth at PC75 after 2 to 24 hrs; format: organism-based; conditions: in vivo
Escherichia coli [14] = assay: Antimicrobial activity against Escherichia coli K-12 ER2718 assessed as effect on planktonic growth at PC50 after 2 to 24 hrs by colony count method; format: organism-based; conditions: in vivo
Escherichia coli [15] = assay: Induction of biofilm formation in Escherichia coli K-12 ER2718 at 50 uM after 24 hrs by crystal violet staining-based assay relative to control; format: functional
Procedure, shortened: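 Static biofilm assay with compounds at 50 μM and crystal violet read-out, relative to an untreated control. Compounds increasing biofilm by less than 50% were called inducers, and by more than 50% strong inducers.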

Escherichia coli [16] = assay: Antimicrobial activity against Escherichia coli K-12 ER2718 assessed as effect on planktonic growth at PC75 after 2 to 24 hrs by colony count method; format: organism-based; conditions: in vivo
Escherichia coli [17] = assay: Antimicrobial activity against Escherichia coli K-12 ER2718 assessed as effect on planktonic growth at 50 uM after 2 to 24 hrs; format: organism-based
Procedure, shortened: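 Growth curve analysis of planktonic bacteria with each biofilm inducer at 50 μM, used to assess toxicity.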

Escherichia coli [18] = assay: Antimicrobial activity against Escherichia coli K-12 ER2718 assessed as effect on planktonic growth at PC25 after 2 to 24 hrs by colony count method; format: organism-based
Escherichia coli [19] = assay: Antimicrobial activity against Escherichia coli K-12 ER2718 assessed as effect on planktonic growth at PC50 after 2 to 24 hrs; format: organism-based
Escherichia coli [20] = assay: Antimicrobial activity against Escherichia coli K-12 ER2718 assessed as effect on planktonic growth at PC25 after 2 to 24 hrs; format: organism-based

CCCCCCc1ccc(C(=O)NCCn2cc(Cc3csc4ccccc34)nn2)cc1
Activity (Staphylococcus aureus [1]): Non-toxic
inhibition at 150 µM (Escherichia coli [2]): < 5%
Activity (Escherichia coli [3]): Non-toxic
Activity (Staphylococcus aureus [4]): Non-toxic
Activity (Escherichia coli [5]): Non-toxic
Activity (Acinetobacter baumannii [6]): Non-toxic
Activity (Staphylococcus aureus [7]): Non-toxic
inhibition at 150 µM (Staphylococcus aureus [8]): < 5%
Activity (Staphylococcus aureus [9]): Non-toxic
Activity (Acinetobacter baumannii [10]): Non-toxic
inhibition at 150 µM (Acinetobacter baumannii [11]): < 5%
inhibition at 150 µM (Staphylococcus aureus [12]): < 5%

CCCCCCNC(=O)Cn1cc(Cc2c[nH]c3ccccc23)nn1
Activity (Escherichia coli [13]): Non-toxic
Activity (Escherichia coli [14]): Non-toxic
Activity (Staphylococcus aureus [1]): Non-toxic
Activity (Escherichia coli [3]): Non-toxic
Activity (Escherichia coli [15]): <50%
Activity (Staphylococcus aureus [4]): Non-toxic
Activity (Escherichia coli [5]): Non-toxic
Activity (Escherichia coli [16]): Non-toxic
Activity (Acinetobacter baumannii [6]): Non-toxic
Activity (Staphylococcus aureus [7]): Non-toxic
Activity (Escherichia coli [17]): Non-toxic
Activity (Escherichia coli [18]): Non-toxic
inhibition at 150 µM (Staphylococcus aureus [8]): < 5%
Activity (Staphylococcus aureus [9]): Non-toxic
Activity (Acinetobacter baumannii [10]): Non-toxic
Activity (Escherichia coli [19]): Non-toxic
inhibition at 150 µM (Acinetobacter baumannii [11]): 25%
Activity (Escherichia coli [20]): Non-toxic
inhibition at 150 µM (Staphylococcus aureus [12]): < 5%

O=C(NCCn1cc(Cc2csc3ccccc23)nn1)c1ccccc1
Activity (Staphylococcus aureus [1]): Non-toxic
inhibition at 150 µM (Escherichia coli [2]): 14%
Activity (Escherichia coli [3]): Non-toxic
Activity (Staphylococcus aureus [4]): Non-toxic
Activity (Escherichia coli [5]): Non-toxic
Activity (Acinetobacter baumannii [6]): Non-toxic
Activity (Staphylococcus aureus [7]): Non-toxic
inhibition at 150 µM (Staphylococcus aureus [8]): < 5%
Activity (Staphylococcus aureus [9]): Non-toxic
Activity (Acinetobacter baumannii [10]): Non-toxic
inhibition at 150 µM (Acinetobacter baumannii [11]): < 5%
inhibition at 150 µM (Staphylococcus aureus [12]): < 5%

O=C(NCCn1cc(Cc2c[nH]c3ccccc23)nn1)c1ccccc1
Activity (Staphylococcus aureus [1]): Non-toxic
inhibition at 150 µM (Escherichia coli [2]): < 5%
Activity (Escherichia coli [3]): Non-toxic
Activity (Staphylococcus aureus [4]): Non-toxic
Activity (Escherichia coli [5]): Non-toxic
Activity (Acinetobacter baumannii [6]): Non-toxic
Activity (Staphylococcus aureus [7]): Non-toxic
inhibition at 150 µM (Staphylococcus aureus [8]): 23%
Activity (Staphylococcus aureus [9]): Non-toxic
Activity (Acinetobacter baumannii [10]): Non-toxic
inhibition at 150 µM (Acinetobacter baumannii [11]): < 5%
inhibition at 150 µM (Staphylococcus aureus [12]): < 5%

COc1ccc(CNC(=O)Cn2cc(Cc3csc4ccccc34)nn2)cc1
Activity (Staphylococcus aureus [1]): Non-toxic
inhibition at 150 µM (Escherichia coli [2]): < 5%
Activity (Escherichia coli [3]): Non-toxic
Activity (Staphylococcus aureus [4]): Non-toxic
Activity (Escherichia coli [5]): Non-toxic
Activity (Acinetobacter baumannii [6]): Non-toxic
Activity (Staphylococcus aureus [7]): Non-toxic
inhibition at 150 µM (Staphylococcus aureus [8]): < 5%
Activity (Staphylococcus aureus [9]): Non-toxic
Activity (Acinetobacter baumannii [10]): Non-toxic
inhibition at 150 µM (Acinetobacter baumannii [11]): 20%
inhibition at 150 µM (Staphylococcus aureus [12]): < 5%

CCCCCCc1ccc(C(=O)NCCn2cc(Cc3c(Br)[nH]c4ccccc34)nn2)cc1
Activity (Escherichia coli [13]): Non-toxic
Activity (Escherichia coli [14]): Non-toxic
Activity (Staphylococcus aureus [1]): Non-toxic
Activity (Escherichia coli [3]): Non-toxic
Activity (Escherichia coli [15]): <50%
Activity (Staphylococcus aureus [4]): Non-toxic
Activity (Escherichia coli [5]): Non-toxic
Activity (Escherichia coli [16]): Non-toxic
Activity (Acinetobacter baumannii [6]): Non-toxic
Activity (Staphylococcus aureus [7]): Non-toxic
Activity (Escherichia coli [17]): Non-toxic
Activity (Escherichia coli [18]): Non-toxic
inhibition at 150 µM (Staphylococcus aureus [8]): 40%
Activity (Staphylococcus aureus [9]): Non-toxic
Activity (Acinetobacter baumannii [10]): Non-toxic
Activity (Escherichia coli [19]): Non-toxic
inhibition at 150 µM (Acinetobacter baumannii [11]): 22%
Activity (Escherichia coli [20]): Non-toxic
inhibition at 150 µM (Staphylococcus aureus [12]): 25%

O=C(Cn1cc(Cc2c[nH]c3ccccc23)nn1)Nc1ccccc1
Activity (Escherichia coli [13]): Non-toxic
Activity (Escherichia coli [14]): Non-toxic
Activity (Staphylococcus aureus [1]): Non-toxic
Activity (Escherichia coli [3]): Non-toxic
Activity (Escherichia coli [15]): <50%
Activity (Staphylococcus aureus [4]): Non-toxic
Activity (Escherichia coli [5]): Non-toxic
Activity (Escherichia coli [16]): Non-toxic
Activity (Acinetobacter baumannii [6]): Non-toxic
Activity (Staphylococcus aureus [7]): Non-toxic
Activity (Escherichia coli [17]): Non-toxic
Activity (Escherichia coli [18]): Non-toxic
inhibition at 150 µM (Staphylococcus aureus [8]): < 5%
Activity (Staphylococcus aureus [9]): Non-toxic
Activity (Acinetobacter baumannii [10]): Non-toxic
Activity (Escherichia coli [19]): Non-toxic
inhibition at 150 µM (Acinetobacter baumannii [11]): < 5%
Activity (Escherichia coli [20]): Non-toxic
inhibition at 150 µM (Staphylococcus aureus [12]): < 5%
